Assays:
[1] = Inhibition of calcium channel in mouse neocortical neurons assessed as inhibition of intracellular calcium oscilations; assay type: cell-based
Procedure, shortened: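 Primary neocortical neurons from embryonic day 16 Swiss-Webster mice, used at 12–13 DIV. Loaded 1 h with 4 μM fluo-3 plus 0.04% pluronic F-127 in Locke's buffer (pH 7.4), washed four times. Excitation 485 nm, emission 535 nm, read every 1.5 s; 60 s baseline, then compound added as a 4× solution. IC50 given with 95% CI.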

NCI-H460 = assay: Cytotoxicity against human H460 cells; assay type: functional, cell-based
[2] = Cytotoxicity against mouse Neuro2a cells; assay type: functional, cell-based, N2a
[3] = Activation of voltage-gated sodium channel in mouse neocortical neuron assessed as intracellular sodium influx
[4] = Activation of voltage-gated sodium channel in mouse Neuro-2a cells assessed as intracellular sodium influx; conditions: N2a
[5] = Homo sapiens, NCI-H460, read-out: IC50

IC50 [4]	Compound	IC50 [1]	IC50 (NCI-H460; nci-h460)	IC50 ([2]; n2a)	EC50 [3]	IC50 ([1]; Mus musculus, read-out: IC50)	EC50 ([3]; Mus musculus, read-out: EC50)	IC50 (NCI-H460; [5])	IC50 ([2]; Mus musculus, N2a, read-out: IC50)
	CCC[C@@H](C)[C@H](O)[C@H](C)[C@@H](O)[C@@H](C)[C@H](Cc1nc(C2=N[C@@](C)(C3=N[C@@](C)(C(=O)N[C@H]([C@@H](O)[C@@H](C)C(=O)OCC)[C@@H](C)CC)CS3)CS2)cs1)OC [HOIAMIDE C]	Not Active	Not Active	Not Active	Not Active				
3400 nM	CCC[C@@H](C)[C@H](OC(=O)c1ccc(Br)cc1)[C@H](C)[C@H]1OC(=O)[C@H]([C@@H](C)O)NC(=O)[C@H](C(C)C)OC(=O)[C@H](C)[C@H](O)[C@H]([C@@H](C)CC)NC(=O)[C@@]2(C)CSC(=N2)[C@@]2(C)CSC(=N2)c2csc(n2)C[C@H](OC)[C@@H]1C		Not Active			87.3 nM	9300 nM		
	CCC[C@@H](C)[C@H](O)[C@H](C)[C@H]1OC(=O)[C@H]([C@@H](C)O)NC(=O)[C@H]([C@@H](C)CC)OC(=O)[C@H](C)[C@H](O)[C@H]([C@@H](C)CC)NC(=O)[C@@]2(C)CSC(=N2)[C@@]2(C)CSC(=N2)c2csc(n2)C[C@H](OC)[C@@H]1C [HOIAMIDE B]			Not Active		79.8 nM	3900 nM	8300 nM	
	CCC[C@@H](C)[C@H](OC(C)=O)[C@H](C)[C@H]1OC(=O)[C@H]([C@@H](C)OC(C)=O)NC(=O)[C@H](C(C)C)OC(=O)[C@H](C)[C@H](OC(C)=O)[C@H]([C@@H](C)CC)NC(=O)[C@@]2(C)CSC(=N2)[C@@]2(C)CSC(=N2)c2csc(n2)C[C@H](OC)[C@@H]1C	Not Active	Not Active	Not Active	Not Active				
	CCC[C@@H](C)[C@H](O)[C@H](C)[C@H]1OC(=O)[C@H]([C@@H](C)O)NC(=O)[C@H](C(C)C)OC(=O)[C@H](C)[C@H](O)[C@H]([C@@H](C)CC)NC(=O)[C@@]2(C)CSC(=N2)[C@@]2(C)CSC(=N2)c2csc(n2)C[C@H](OC)[C@@H]1C [HOIAMIDE A]					45.6 nM	1700 nM	11200 nM	2100 nM

Reference: ChEMBL document CHEMBL1212930, “The hoiamides, structurally intriguing neurotoxic lipopeptides from Papua New Guinea marine cyanobacteria” (J Nat Prod, 2010)
